≈ marks a conversion by molar mass, not a printed value.
Experiments:
Format in all cases: functional
Streptococcus pyogenes [1] = experiment: Antibacterial activity against erythromycin-susceptible Streptococcus pyogenes after 16 to 22 hrs by broth microdilution method
Procedure, shortened: (§1)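 Streptococci tested by CLSI broth microdilution in Mueller–Hinton broth with 5% horse serum, using two-fold serial dilutions. Compounds were dissolved in DMF at 5 mg/ml (stock). Inoculum was a turbidity-adjusted direct colony suspension giving about 5 × 10⁴ CFU/well. Trays were held at 35 °C for 16–22 h. MIC is the lowest concentration completely inhibiting growth (99%).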

Staphylococcus aureus = experiment: Antibacterial activity against Staphylococcus aureus ATCC 29213 after 16 to 22 hrs by broth microdilution method
Procedure, shortened: (§2)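 Broth microdilution per the CLSI approved standard (sixth edition), using two-fold serial dilutions of compound in Mueller–Hinton broth. Stocks at 5 mg/ml in DMF. Inoculum came from a direct colony suspension adjusted by turbidity to about 5 × 10⁴ CFU/well final. Trays were incubated at 35 °C for 16–22 h. MIC is the lowest concentration completely inhibiting growth (99% inhibition).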

Streptococcus pneumoniae [2] = experiment: Antibacterial activity against constitutive macrolide-lincosamide-streptogramin-resistant Streptococcus pneumoniae after 16 to 22 hrs by broth microdilution method
Procedure, shortened: (§3)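 Two-fold serial dilutions in microdilution trays, following the CLSI dilution standard for aerobic bacteria. Medium was Mueller–Hinton broth with 5% horse serum for streptococci. Stocks were made at 5 mg/ml in DMF. Inoculum came from a direct colony suspension adjusted by turbidity to about 5 × 10⁴ CFU/well final. Incubation was at 35 °C for 16–22 h. MIC is the lowest concentration completely inhibiting growth (99% inhibition).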

Streptococcus pneumoniae [3] = experiment: Antibacterial activity against efflux-mediated macrolide-resistant Streptococcus pneumoniae after 16 to 22 hrs by broth microdilution method; procedure, shortened: as §3
Streptococcus pneumoniae [4] = experiment: Antibacterial activity against erythromycin-susceptible Streptococcus pneumoniae after 16 to 22 hrs by broth microdilution method; procedure, shortened: as §1
Streptococcus pyogenes [5] = experiment: Antibacterial activity against efflux-mediated macrolide-resistance Streptococcus pyogenes after 16 to 22 hrs by broth microdilution method; procedure, shortened: as §3
Escherichia coli = experiment: Antibacterial activity against Escherichia coli ATCC 25922 after 16 to 22 hrs by broth dilution method; procedure, shortened: as §2
Enterococcus faecalis = experiment: Antibacterial activity against Enterococcus faecalis ATCC 29212 after 16 to 22 hrs by broth dilution method; procedure, shortened: as §2
Haemophilus influenzae = experiment: Antibacterial activity against Haemophilus influenzae ATCC 49247 after 16 to 22 hrs by broth dilution method
Procedure, shortened: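 Microdilution trays following the CLSI standard, with two-fold serial dilutions in supplemented broth suited to H. influenzae. DMF stocks at 5 mg/ml. Inoculum prepared from a turbidity-adjusted direct colony suspension to about 5 × 10⁴ CFU/well final. Incubated at 35 °C for 16–22 h. MIC is the lowest concentration giving complete (99%) growth inhibition.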

Moraxella catarrhalis = experiment: Antibacterial activity against Moraxella catarrhalis ATCC 23246 after 16 to 22 hrs by broth dilution method; procedure, shortened: as §2
Streptococcus pyogenes [6] = experiment: Antibacterial activity against inducible macrolide-lincosamide-streptogramin-resistant Streptococcus pyogenes 16 to 22 hrs by broth microdilution method; procedure, shortened: as §3

Row | SMILES | MIC (Streptococcus pyogenes [1]) [µg/mL] | MIC (Staphylococcus aureus) [µg/mL] | MIC (Streptococcus pneumoniae [2]) [µg/mL] | MIC (Streptococcus pneumoniae [3]) [µg/mL] | MIC (Streptococcus pneumoniae [4]) [µg/mL] | MIC (Streptococcus pyogenes [5]) [µg/mL] | MIC (Escherichia coli) [µg/mL] | MIC (Enterococcus faecalis) [µg/mL] | MIC (Haemophilus influenzae) [µg/mL] | MIC (Moraxella catarrhalis) [µg/mL] | MIC (Streptococcus pyogenes [6]) [µg/mL]
1 | CC[C@H]1OC(=O)[C@H](C)[C@@H](O[C@H]2C[C@@](C)(OC)[C@@H](O)[C@H](C)O2)[C@H](C)[C@@H](O[C@@H]2O[C@H](C)C[C@H](N(C)C)[C@H]2O)[C@](C)(O)C[C@@H](C)CN(CCCN(CCC#N)C(=O)NCc2ccccc2)[C@H](C)[C@@H](O)[C@]1(C)O | ≤ 0.125 | 2 (≈ 2.04 µM) | 64 (≈ 65.4 µM) | 16 (≈ 16.4 µM) | ≤ 0.125 | 8 (≈ 8.18 µM) | 8 (≈ 8.18 µM) | 32 (≈ 32.7 µM) | 4 (≈ 4.09 µM) | 0.5 (≈ 0.511 µM) | 16 (≈ 16.4 µM)
2 | CC[C@H]1OC(=O)[C@H](C)[C@@H](O[C@H]2C[C@@](C)(OC)[C@@H](O)[C@H](C)O2)[C@H](C)[C@@H](O[C@@H]2O[C@H](C)C[C@H](N(C)C)[C@H]2O)[C@](C)(O)C[C@@H](C)CN(CCCNC(=S)NCc2ccccc2)[C@H](C)[C@@H](O)[C@]1(C)O | ≤ 0.125 | 0.5 (≈ 0.531 µM) | 64 (≈ 68 µM) | 8 (≈ 8.5 µM) | ≤ 0.125 | 4 (≈ 4.25 µM) | 16 (≈ 17 µM) | 8 (≈ 8.5 µM) | 2 (≈ 2.12 µM) | 1 (≈ 1.06 µM) | 4 (≈ 4.25 µM)
3 | CC[C@H]1OC(=O)[C@H](C)[C@@H](O[C@H]2C[C@@](C)(OC)[C@@H](O)[C@H](C)O2)[C@H](C)[C@@H](O[C@@H]2O[C@H](C)C[C@H](N(C)C)[C@H]2O)[C@](C)(O)C[C@@H](C)CN(CCCN(CCC#N)C(=O)NC(C)C)[C@H](C)[C@@H](O)[C@]1(C)O | ≤ 0.125 | 4 (≈ 4.3 µM) | > 64 | 32 (≈ 34.4 µM) | ≤ 0.125 | 32 (≈ 34.4 µM) | 16 (≈ 17.2 µM) | 64 (≈ 68.8 µM) | 4 (≈ 4.3 µM) | 0.5 (≈ 0.537 µM) | 32 (≈ 34.4 µM)
4 | CC[C@H]1OC(=O)[C@H](C)[C@@H](O[C@H]2C[C@@](C)(OC)[C@@H](O)[C@H](C)O2)[C@H](C)[C@@H](O[C@@H]2O[C@H](C)C[C@H](N(C)C)[C@H]2O)[C@](C)(O)C[C@@H](C)CN(CCCN(CCC#N)C(=S)NCc2ccccc2)[C@H](C)[C@@H](O)[C@]1(C)O | ≤ 0.125 | 1 (≈ 1.01 µM) | 64 (≈ 64.4 µM) | 16 (≈ 16.1 µM) | ≤ 0.125 | 8 (≈ 8.05 µM) | 16 (≈ 16.1 µM) | 32 (≈ 32.2 µM) | 4 (≈ 4.02 µM) | 1 (≈ 1.01 µM) | 16 (≈ 16.1 µM)
5 | CC[C@H]1OC(=O)[C@H](C)[C@@H](O[C@H]2C[C@@](C)(OC)[C@@H](O)[C@H](C)O2)[C@H](C)[C@@H](O[C@@H]2O[C@H](C)C[C@H](N(C)C)[C@H]2O)[C@](C)(O)C[C@@H](C)CN(C)[C@H](C)[C@@H](O)[C@]1(C)O [AZITHROMYCIN] | ≤ 0.125 | 0.5 (≈ 0.668 µM) | 64 (≈ 85.4 µM) | 8 (≈ 10.7 µM) | ≤ 0.125 | 4 (≈ 5.34 µM) | 2 (≈ 2.67 µM) | 8 (≈ 10.7 µM) | 1 (≈ 1.34 µM) | ≤ 0.125 | 8 (≈ 10.7 µM)
6 | CC[C@H]1OC(=O)[C@H](C)[C@@H](O[C@H]2C[C@@](C)(OC)[C@@H](O)[C@H](C)O2)[C@H](C)[C@@H](O[C@@H]2O[C@H](C)C[C@H](N(C)C)[C@H]2O)[C@](C)(O)C[C@@H](C)CN(CCCN(CCC#N)C(=O)NC(C)c2cccc3ccccc23)[C@H](C)[C@@H](O)[C@]1(C)O (some centres undefined) | ≤ 0.125 | 2 (≈ 1.92 µM) | 16 (≈ 15.3 µM) | 32 (≈ 30.7 µM) | ≤ 0.125 | 8 (≈ 7.67 µM) | 32 (≈ 30.7 µM) | 16 (≈ 15.3 µM) | 2 (≈ 1.92 µM) | 0.5 (≈ 0.48 µM) | 8 (≈ 7.67 µM)
7 | CC[C@H]1OC(=O)[C@H](C)[C@@H](O[C@H]2C[C@@](C)(OC)[C@@H](O)[C@H](C)O2)[C@H](C)[C@@H](O[C@@H]2O[C@H](C)C[C@H](N(C)C)[C@H]2O)[C@](C)(O)C[C@@H](C)CN(CCCN(CCC#N)C(=O)Nc2ccc3ccccc3c2)[C@H](C)[C@@H](O)[C@]1(C)O | ≤ 0.125 | 1 (≈ 0.986 µM) | 32 (≈ 31.5 µM) | 16 (≈ 15.8 µM) | ≤ 0.125 | 8 (≈ 7.89 µM) | 32 (≈ 31.5 µM) | 16 (≈ 15.8 µM) | 2 (≈ 1.97 µM) | 1 (≈ 0.986 µM) | 16 (≈ 15.8 µM)
8 | CC[C@H]1OC(=O)[C@H](C)[C@@H](O[C@H]2C[C@@](C)(OC)[C@@H](O)[C@H](C)O2)[C@H](C)[C@@H](O[C@@H]2O[C@H](C)C[C@H](N(C)C)[C@H]2O)[C@](C)(O)C[C@@H](C)CN(CCCNC(=O)Nc2ccccc2)[C@H](C)[C@@H](O)[C@]1(C)O | ≤ 0.125 | 0.25 (≈ 0.274 µM) | > 64 | 16 (≈ 17.6 µM) | ≤ 0.125 | 16 (≈ 17.6 µM) | 8 (≈ 8.78 µM) | 16 (≈ 17.6 µM) | 8 (≈ 8.78 µM) | 2 (≈ 2.19 µM) | 4 (≈ 4.39 µM)
9 | CC[C@H]1OC(=O)[C@H](C)[C@@H](O[C@H]2C[C@@](C)(OC)[C@@H](O)[C@H](C)O2)[C@H](C)[C@@H](O[C@@H]2O[C@H](C)C[C@H](N(C)C)[C@H]2O)[C@](C)(O)C[C@@H](C)CN(CCCNC(=S)NCCc2ccccc2)[C@H](C)[C@@H](O)[C@]1(C)O | ≤ 0.125 | 1 (≈ 1.05 µM) | > 64 | 8 (≈ 8.37 µM) | ≤ 0.125 | 4 (≈ 4.19 µM) | 32 (≈ 33.5 µM) | 16 (≈ 16.7 µM) | 2 (≈ 2.09 µM) | 1 (≈ 1.05 µM) | 4 (≈ 4.19 µM)
10 | CC[C@H]1OC(=O)[C@H](C)[C@@H](O[C@H]2C[C@@](C)(OC)[C@@H](O)[C@H](C)O2)[C@H](C)[C@@H](O[C@@H]2O[C@H](C)C[C@H](N(C)C)[C@H]2O)[C@](C)(O)C[C@@H](C)CN(CCCNC(=O)NC(C)C)[C@H](C)[C@@H](O)[C@]1(C)O | ≤ 0.125 | 2 (≈ 2.28 µM) | > 64 | 32 (≈ 36.5 µM) | ≤ 0.125 | 32 (≈ 36.5 µM) | 16 (≈ 18.2 µM) | 32 (≈ 36.5 µM) | 16 (≈ 18.2 µM) | 1 (≈ 1.14 µM) | 8 (≈ 9.12 µM)
11 | CC[C@H]1OC(=O)[C@H](C)[C@@H](O[C@H]2C[C@@](C)(OC)[C@@H](O)[C@H](C)O2)[C@H](C)[C@@H](O[C@@H]2O[C@H](C)C[C@H](N(C)C)[C@H]2O)[C@](C)(O)C[C@@H](C)CN(CCCN(CCC#N)C(=O)Nc2ccccc2)[C@H](C)[C@@H](O)[C@]1(C)O | ≤ 0.125 | 1 (≈ 1.04 µM) | > 64 | 32 (≈ 33.2 µM) | ≤ 0.125 | 32 (≈ 33.2 µM) | 32 (≈ 33.2 µM) | 32 (≈ 33.2 µM) | 8 (≈ 8.3 µM) | 4 (≈ 4.15 µM) | 16 (≈ 16.6 µM)
12 | CC[C@H]1OC(=O)[C@H](C)[C@@H](O[C@H]2C[C@@](C)(OC)[C@@H](O)[C@H](C)O2)[C@H](C)[C@@H](O[C@@H]2O[C@H](C)C[C@H](N(C)C)[C@H]2O)[C@](C)(O)C[C@@H](C)CN(CCCN(CCC#N)C(=S)Nc2ccccc2)[C@H](C)[C@@H](O)[C@]1(C)O | ≤ 0.125 | 2 (≈ 2.04 µM) | > 64 | 32 (≈ 32.6 µM) | ≤ 0.125 | 32 (≈ 32.6 µM) | > 64 | > 64 | 16 (≈ 16.3 µM) | 4 (≈ 4.08 µM) | 32 (≈ 32.6 µM)
13 | CC[C@H]1OC(=O)[C@H](C)[C@@H](O[C@H]2C[C@@](C)(OC)[C@@H](O)[C@H](C)O2)[C@H](C)[C@@H](O[C@@H]2O[C@H](C)C[C@H](N(C)C)[C@H]2O)[C@](C)(O)C[C@@H](C)CN(CCCN(CCC#N)C(=O)NCCc2ccccc2)[C@H](C)[C@@H](O)[C@]1(C)O | ≤ 0.125 | 4 (≈ 4.03 µM) | > 64 | 64 (≈ 64.5 µM) | ≤ 0.125 | 64 (≈ 64.5 µM) | > 64 | 64 (≈ 64.5 µM) | 32 (≈ 32.2 µM) | 16 (≈ 16.1 µM) | 32 (≈ 32.2 µM)
14 | CC[C@H]1OC(=O)[C@H](C)[C@@H](O[C@H]2C[C@@](C)(OC)[C@@H](O)[C@H](C)O2)[C@H](C)[C@@H](O[C@@H]2O[C@H](C)C[C@H](N(C)C)[C@H]2O)[C@](C)(O)C[C@@H](C)CN(CCCN(CCC#N)C(=S)NCCCc2ccccc2)[C@H](C)[C@@H](O)[C@]1(C)O | ≤ 0.125 | 1 (≈ 0.978 µM) | 32 (≈ 31.3 µM) | 32 (≈ 31.3 µM) | ≤ 0.125 | 16 (≈ 15.6 µM) | 16 (≈ 15.6 µM) | 16 (≈ 15.6 µM) | 4 (≈ 3.91 µM) | 4 (≈ 3.91 µM) | 8 (≈ 7.82 µM)
